According to EPA's CvTdb concentration-time database:

Assays:
[1] = system: Hamster; test: concentration in plasma after dosing; settings: dosed: 2,4-Dichlorophenoxyacetic acid, 8.0 mg/kg, oral, Male, Syrian Golden
In short: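 Data points giving concentration or amount against time came from published in vivo toxicokinetic studies and from two structured collections. PubMed searching, classifier screening and manual review located the studies. Most points were digitised from plot screenshots using WebPlotDigitizer, the rest were copied from tables, and all keep their reported units.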

[2] = system: Mouse; test: concentration in plasma after dosing; settings: 2.5 min; dosed: 2,4-Dichlorophenoxyacetic acid; 1.0 mg/kg; oral; Male; B6C3F1
[3] = system: Rat; test: concentration in plasma after dosing; settings: 10 min; dosed: 2,4-Dichlorophenoxyacetic acid; 2.0 mg/kg; iv; Male; Sprague-Dawley
[4] = system: Mouse; test: concentration in plasma after dosing; settings: dosed: 2,4-Dichlorophenoxyacetic acid, 5.2 mg/kg, oral, Male, B6C3F1
[5] = system: Mouse; test: concentration in plasma after dosing; settings: 5 min; dosed: 2,4-Dichlorophenoxyacetic acid; 2.0 mg/kg; oral; Male; B6C3F1
[6] = system: Mouse; test: concentration in plasma after dosing; settings: 0.25 h; dosed: 2-Hydroxy-4-methoxybenzophenone; 500 mg/kg; oral; Male; B6C3F1
[7] = system: Mouse; test: concentration in plasma after dosing; settings: 10 min; dosed: 2-Hydroxy-4-methoxybenzophenone; 500 mg/kg; oral; Female; B6C3F1
[8] = system: Rat; test: concentration in plasma after dosing; settings: dosed: 2-Hydroxy-4-methoxybenzophenone, 250 mg/kg, oral, Male, F344
[9] = system: Mouse; test: concentration in plasma after dosing; settings: 3 h; dosed: 2-Hydroxy-4-methoxybenzophenone; 50 mg/kg; iv; Female; B6C3F1
[10] = system: Mouse; test: concentration in plasma after dosing; settings: 3 h; dosed: 2-Hydroxy-4-methoxybenzophenone; 50 mg/kg; iv; Male; B6C3F1
[11] = system: Mouse; test: concentration in plasma after dosing; settings: 3 h; dosed: 2-Hydroxy-4-methoxybenzophenone; 250 mg/kg; oral; Female; B6C3F1
[12] = system: Mouse; test: concentration in plasma after dosing; settings: 10 min; dosed: 2-Hydroxy-4-methoxybenzophenone; 50 mg/kg; iv; Female; B6C3F1
[13] = system: Rat; test: concentration in plasma after dosing; settings: 0.25 h; dosed: 2-Hydroxy-4-methoxybenzophenone; 500 mg/kg; oral; Male; F344
[14] = system: Rat; test: concentration in plasma after dosing; settings: dosed: Methyleugenol, 37 mg/kg, oral, Male, F344/N
[15] = system: Rat; test: concentration in plasma after dosing; settings: dosed: Methyleugenol, 37 mg/kg, oral, Male, F344/N; remark: listed apart in the source
[16] = system: Rat; test: concentration in plasma after dosing; settings: dosed: Methyleugenol, 37 mg/kg, oral, Male, F344/N; remark: listed apart in the source
[17] = system: Rat; test: concentration in liver after dosing; settings: 96 h; dosed: Perfluorohexane-1-sulphonic acid – potassium salt; 16 mg/kg; oral; Female; Harlan Sprague Dawley
[18] = system: Rat; test: concentration in brain after dosing; settings: 6 h; dosed: Perfluorohexane-1-sulphonic acid – potassium salt; 16 mg/kg; oral; Female; Harlan Sprague Dawley
[19] = system: Rat; test: concentration in liver after dosing; settings: 528 h; dosed: Perfluorohexane-1-sulphonic acid – potassium salt; 16 mg/kg; oral; Female; F344
[20] = system: Rat; test: concentration in liver after dosing; settings: 3 h; dosed: Perfluorohexane-1-sulphonic acid – potassium salt; 16 mg/kg; oral; Female; Harlan Sprague Dawley
[21] = system: Rat; test: concentration in brain after dosing; settings: 6 h; dosed: Perfluorohexane-1-sulphonic acid – potassium salt; 16 mg/kg; oral; Female; F344
[22] = system: Rat; test: concentration in liver after dosing; settings: 6 h; dosed: Perfluorohexane-1-sulphonic acid – potassium salt; 16 mg/kg; oral; Female; Harlan Sprague Dawley
[23] = system: Rat; test: concentration in plasma after dosing; settings: 6 h; dosed: Primidone; 80 mg/kg; oral; Male; F344
[24] = system: Rat; test: concentration in plasma after dosing; settings: 6 h; dosed: Primidone; 30 mg/kg; oral; Female; F344
[25] = system: Rat; test: concentration in plasma after dosing; settings: 20 min; dosed: Pyridine; 10 mg/kg; oral; Female; Harlan Sprague-Dawley
[26] = system: Rat; test: concentration in plasma after dosing; settings: dosed: Pyridine, 5 mg/kg, iv, Male, F344
[27] = system: Rat; test: concentration in plasma after dosing; settings: 2.5 h; dosed: 76231-76-0; 3.0 mg/kg; iv; Female; F344
[28] = system: Rat; test: concentration in plasma after dosing; settings: 1.5 h; dosed: alpha-Thujone; 25 mg/kg; oral; Male; Harlan Sprague Dawley
[29] = system: Rat; test: concentration in plasma after dosing; settings: 5 min; dosed: alpha-Thujone; 50 mg/kg; oral; Female; Harlan Sprague Dawley
[30] = system: Rat; test: concentration in plasma after dosing; settings: 5 min; dosed: alpha-Thujone; 50 mg/kg; oral; Female; Harlan Sprague Dawley; remark: listed apart in the source
[31] = system: Rat; test: concentration in plasma after dosing; settings: 3 h; dosed: alpha-Thujone; 50 mg/kg; oral; Female; Harlan Sprague Dawley
[32] = system: Rat; test: concentration in brain after dosing; settings: 2 min; dosed: alpha-Thujone; 25 mg/kg; oral; Female; Harlan Sprague Dawley
[33] = system: Rat; test: concentration in brain after dosing; settings: 10 min; dosed: alpha-Thujone; 50 mg/kg; oral; Female; Harlan Sprague Dawley

O=C(O)COc1ccc(Cl)cc1Cl [2,4-Dichlorophenoxyacetic acid]
concentration in plasma [µg/mL]
Settings | [1] | [4]
0.25 h | 21.8 | 12.9
0.5 h | 8.62 | 21.1
1 h | 1.74 | –
1.5 h | 0.761 | –
2 h | 1.36 | 18.6
2.5 h | 0.115 | –
3 h | – | 8.14
4 h | – | 8.94
5 min | 25.7 | 18.9
6 h | 0.466 | 2.91
10 h | – | 0.212

Settings | concentration in plasma [µg/mL]
[2] | 1.73
[3] | 13.2
[5] | 4.56

O=C(c1ccccc1)c1ccc(O)cc1O [2,4-Dihydroxybenzophenone]
Settings | concentration in plasma [µg/mL]
[6] | 1.98
[7] | 4.25
[9] | 0.0577
[10] | 0.232
[11] | 0.162
[12] | 2.27
[13] | 0.713

[8]
Settings | concentration in plasma [µg/mL]
0.5 h | 0.888
10 h | 0.0755

C=CCc1ccc(OC)c(OC)c1 [Methyleugenol]
Settings | concentration in plasma [µg/mL]
[14], 6 h | 0.0111
[14], 10 min | 0.176
[15], 5 min | 0.67
[15], 6 h | 0.0116
[16], 2 min | 0.036
[16], 3 h | 0.0461

O=S(=O)([O-])C(F)(F)C(F)(F)C(F)(F)C(F)(F)C(F)(F)C(F)(F)F.[K+] [Perfluorohexane-1-sulphonic acid – potassium salt]
Settings | concentration in brain [ng/g] | concentration in liver [ng/g]
[17] | – | 6730
[18] | 1100 | –
[19] | – | 20900
[20] | – | 57400
[21] | 1520 | –
[22] | – | 48400

CCC1(c2ccccc2)C(=O)NCNC1=O [Primidone]
Settings | concentration in plasma [µg/mL]
[23] | 13
[24] | 12.1

c1ccncc1 [Pyridine]
Settings | concentration in plasma [µg/mL]
[25] | 2.07

[26]
Settings | concentration in plasma [µg/mL]
0.5 h | 3.4
8 h | 0.874

CC(C)[C@]12CC(=O)[C@H](C)[C@H]1C2 [alpha-Thujone]
Settings | concentration in brain [ng/g] | concentration in plasma [ng/mL]
[27] | – | 2.88
[28] | – | 186
[29] | – | 2120
[30] | – | 343
[31] | – | 201
[32] | 36.5 | –
[33] | 1800 | –
